Experimental data from paper PMC9306949 (Clinical Pharmacology in Drug Development, 2022).
“Also recorded” adds a separate entry of the source. Read-outs that look alike come from different tables or passages of the source. Marks after values point to notes of the source that are not given here.

What was measured:
[1] = cynomolgus macaques; cited from earlier work
[2] = cited from earlier work
MIC‐1 [3] = assay: Serum MIC-1 pharmacodynamics; format: in vivo, human; settings: for P, baseline predose MIC‐1 concentration / MIC‐1 %CFBC24 (percent change from predose concentration at 24 hours) / MIC‐1 %CFBCmax (percent change from predose concentration at Cmax) / MIC‐1 AUC0‐24 / MIC‐1 AUC0‐inf / MIC‐1 AUC0‐t / MIC‐1 C24 / MIC‐1 FoldC24 (C24/P): serum, mean (%CV)
[4] = format: in vivo, human; settings: for exposure in UGT1A1*28 heterozygous poor metabolizers (6/7 TA repeats) vs WT (6/6 TA repeats): Treatment A, n = 16 vs n = 12; for C24: mean (%CV)
[5] = system: T, B, and natural killer lymphocytes in peripheral blood; assay: Immunophenotyping of whole blood; format: in vivo, human; settings: periods 1 and 4; absolute counts and percentages
Procedure, shortened: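 Healthy adults took single 60-mg oral doses of the test compound. Whole blood (K2EDTA) was drawn at screening, predose on day 1 of periods 1 and 4, and on day 5 (96 h postdose). A validated GLP flow cytometry method gave absolute counts and percentages of peripheral T, B and NK lymphocytes.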

MIC‐1 [6] = settings: patients with solid tumors/MM and AML; cited from earlier work
[7] = physiologically based PK modeling; cited from earlier work
[8] = cited from earlier work; remark: listed apart in the source
[9] = cited from earlier work; remark: listed apart in the source
[10] = Safety: treatment-emergent adverse events; format: in vivo, human
[11] = monoprotic carboxylic acid; cited from earlier work
[12] = Urine excretion of navtemadlin and M1; format: in vivo, human
[13] = Treatment A: 60 mg new tablet fasted
[14] = Treatment B: 60 mg new tablet fed
[15] = Treatment C: 60 mg old tablet fasted
[16] = single 60-mg doses, healthy subjects
[17] = period 1 (old tablet fasted), 0-48 h urine

CC(C)[C@@H](CS(=O)(=O)C(C)C)N1C(=O)[C@@](C)(CC(=O)O)C[C@H](c2cccc(Cl)c2)[C@H]1c1ccc(Cl)cc1 [Navtemadlin]
urinary excretion route [1]: minor excretion route | protein‐bound [2]: 97.5% | pharmacodynamic half‐life of MIC‐1 serum elevations (MIC‐1 [3]; 60‐mg dose, healthy subjects): > 20 h | correlation navtemadlin AUC0‐t vs MIC‐1 AUC0‐t, intercept (MIC‐1 [3]; Treatment A, AUC in nM • h): 1.97 | correlation navtemadlin AUC0‐t vs MIC‐1 AUC0‐t, slope (MIC‐1 [3]; Treatment A, AUC in nM • h): 0.0006 | P, baseline predose MIC‐1 concentration (MIC‐1 [3]; Treatment A: 60 mg new tablet fasted (periods 2-4)): 170 (119.8); 60 pg/mL | MIC‐1 %CFBC24 (percent change from predose concentration at 24 hours) (MIC‐1 [3]; [13]): 2297 (101); 60% | MIC‐1 %CFBCmax (percent change from predose concentration at Cmax) (MIC‐1 [3]; [13]): 3759 (103.5); 60% | MIC‐1 AUC0‐24 (MIC‐1 [3]; [13]): 32743 (49.4); 60 pg • h/mL | MIC‐1 AUC0‐inf (MIC‐1 [3]; [13]): 96215 (51.9); 31 pg • h/mL | MIC‐1 AUC0‐t (MIC‐1 [3]; [13]): 89409 (48.7); 60 pg • h/mL | MIC‐1 C24 (MIC‐1 [3]; [13]): 1318 (50.5); 60 pg/mL | MIC‐1 FoldC24 (C24/P) (MIC‐1 [3]; [13]): 24.0 (96.8); 60 | P, baseline predose MIC‐1 concentration (MIC‐1 [3]; Treatment B: 60 mg new tablet fed (periods 2-4)): 214 (133.2); 30 pg/mL | MIC‐1 %CFBC24 (percent change from predose concentration at 24 hours) (MIC‐1 [3]; [14]): 1778 (115.5); 30% | MIC‐1 %CFBCmax (percent change from predose concentration at Cmax) (MIC‐1 [3]; [14]): 2684 (115.7); 30% | MIC‐1 AUC0‐24 (MIC‐1 [3]; [14]): 29820 (52.7); 30 pg • h/mL | MIC‐1 AUC0‐inf (MIC‐1 [3]; [14]): 67607 (35.1); 16 pg • h/mL | MIC‐1 AUC0‐t (MIC‐1 [3]; [14]): 81332 (54.2); 30 pg • h/mL | MIC‐1 C24 (MIC‐1 [3]; [14]): 1209 (47.7); 30 pg/mL | MIC‐1 FoldC24 (C24/P) (MIC‐1 [3]; [14]): 18.8 (109.4); 30 | P, baseline predose MIC‐1 concentration (MIC‐1 [3]; Treatment C: 60 mg old tablet fasted (period 1)): 505 (41); 30 pg/mL | MIC‐1 %CFBC24 (percent change from predose concentration at 24 hours) (MIC‐1 [3]; [15]): 139 (61.8); 30% | MIC‐1 %CFBCmax (percent change from predose concentration at Cmax) (MIC‐1 [3]; [15]): 393 (62.5); 30% | MIC‐1 AUC0‐24 (MIC‐1 [3]; [15]): 34365 (53.4); 30 pg • h/mL | MIC‐1 AUC0‐inf (MIC‐1 [3]; [15]): 110915 (30.5); 4 pg • h/mL | MIC‐1 AUC0‐t (MIC‐1 [3]; [15]): 91175 (38.5); 30 pg • h/mL | MIC‐1 C24 (MIC‐1 [3]; [15]): 1144 (38.4); 30 pg/mL | MIC‐1 FoldC24 (C24/P) (MIC‐1 [3]; [15]): 2.39 (36); 30 | delay of tmax after a meal ([4]; B vs A: new tablet fed vs fasted): 1 h | exposure in UGT1A1*28 heterozygous poor metabolizers (6/7 TA repeats) vs WT (6/6 TA repeats) [4]: slightly lower | exposure in UGT1A1*28 heterozygous poor metabolizers (6/7 TA repeats) vs WT (6/6 TA repeats) ([4]; listed as navtemadlin): generally comparable | time of second peak after dosing (enterohepatic recirculation) ([4]; all 3 treatments): around 10 hours | tmax ([4]; human, plasma, oral, 60 mg): 2.01 h | PK in H. pylori–positive vs H. pylori–negative subjects ([4]; n = 12 positive vs n = 18 negative): not markedly different; also recorded: not markedly affected | decrease in extent of exposure (AUC0‐24, AUC0‐t, AUC0‐inf) with a high‐fat meal ([4]; new tablet fed vs fasted): 12% to 18% | intersubject variability, AUC0‐24 %CV ([4]; new tablet, fasted): 55% | intersubject variability, Cmax %CV ([4]; new tablet, fasted): 66% | difference in median tmax between fed and fasted conditions, significance ([4]; new tablet, Wilcoxon signed-rank, alpha level of 0.1): statistically significant | C24 ([4]; plasma, Treatment A: 60-mg new tablet, fasted): 37.4 (83.9); 60 ng/mL | C24 ([4]; plasma, Treatment B: 60-mg new tablet, fed (high-fat meal)): 29.3 (83.3); 30 ng/mL | C24 ([4]; plasma, Treatment C: 60-mg old tablet, fasted): 29.3 (83.6); 30 ng/mL | intrasubject variability of PK parameters ([4]; reference formulation: new tablet, fasted): < 30% | tmax, difference of medians (90%CI) ([4]; test-reference: B (new tablet fed) minus A (new tablet fasted)): 0.5 (0.004‐0.9) ^e , ^f h | tmax, difference of medians (90%CI) ([4]; test-reference: C (old tablet fasted) minus A (new tablet fasted)): 0.1 (–0.3 to 0.6) ^e , ^f h | lymphocyte subsets and monocytes, postdose (96 hours) vs predose [5]: did not differ | effect on serum PD marker MIC‐1 (MIC‐1 [6]): dose‐ and plasma concentration–dependent increases | fraction absorbed [7]: ~100% | dose dependence of exposure ([8]; dose range of 15 mg to 480 mg): linear | apparent oral central volume of distribution ([8]; patients with solid tumors): 62.9 L | solubility, pH dependence [9]: increases with increasing pH | All TEAEs: Number of Subjects with TEAE ([10]; Treatment A (Combined): new tablet fasted): 5 | All TEAEs: Number of Subjects with TEAE ([10]; Treatment B: new tablet fed): 2 | All TEAEs: Number of Subjects with TEAE ([10]; Treatment C: old tablet fasted (period 1)): Nine | incidence of constipation (TEAE) ([10]; occurred only with treatment C (old tablet, fasted)): 13% | incidence of headache (TEAE) ([10]; occurred with all treatments A, B, and C): 10% | TEAE related to navtemadlin ([10]; reported once, treatment B (new tablet fed)): Headache | discontinuations due to adverse events [10, 16]: without any discontinuations; also recorded: no subject discontinued due to an AE | serious adverse events or deaths [10, 16]: No serious adverse events or deaths occurred; also recorded: No deaths or serious AEs occurred | severity of adverse events [10, 16]: mild | pKa [11]: 4.35 | mean amount excreted in urine [12, 17]: 12.1 µg | mean fraction of dose excreted in urine [12, 17]: 0.02% | urine excretion ([12]; single 60-mg dose, healthy subjects): negligible
